APJ antagonist: antagonists of human apelin receptor APJ, primary screen, CHO-K1 cells, beta-arrestin complementation, luminescence; inhibition, % at 20 µM; AID 2521, 2010; hit rate 0.32% among 330,000;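 active = inhibition above about 40% at 20 µM, limit read from the data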;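 note: cells challenged with 10 nM apelin-13 agonist together with compound; plate controls were apelin-13 plus DMSO wells for no effect and DMSO wells lacking apelin-13 for full effect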
CCR6 antag: CCR6 receptor antagonists, primary screen, cell-based, CHO-K1, luminescence, beta-arrestin, uHTS. C-C chemokine receptor type 6 (Homo sapiens), P51684. hit rate 0.49% among 340,000. CHO-K1 CCR6 PathHunter beta-arrestin, CCL20-stimulated. AID 493098, 2011. inhibition, % at 20 µM;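 active = compounds whose inhibition of the agonist-driven luminescence signal at 20 µM reaches about 50%, limit read from the data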;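 note: cells stimulated with CCL20 at 14 nM final; plate controls were DMSO with CCL20 for no effect and DMSO without agonist for full effect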
EBI2 block: EBI2 receptor antagonists, beta-arrestin recruitment, primary screen, cell-based, luminescence, 7a,25-OHC stimulation, uHTS | hit rate 0.81% among 360,000 | AID 651636, 2012 | inhibition, % at 5 µM | G-protein coupled receptor 183 (Homo sapiens), P32249 | 7a,25-OHC stimulated; in the data active = inhibition above about 38%;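 note: enzyme fragment complementation signal reports receptor beta-arrestin coupling in cells; 0% = agonist plus DMSO wells and 100% = wells without agonist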
Target sequence (P32249 whole entry, looked up, the tested form may be a part): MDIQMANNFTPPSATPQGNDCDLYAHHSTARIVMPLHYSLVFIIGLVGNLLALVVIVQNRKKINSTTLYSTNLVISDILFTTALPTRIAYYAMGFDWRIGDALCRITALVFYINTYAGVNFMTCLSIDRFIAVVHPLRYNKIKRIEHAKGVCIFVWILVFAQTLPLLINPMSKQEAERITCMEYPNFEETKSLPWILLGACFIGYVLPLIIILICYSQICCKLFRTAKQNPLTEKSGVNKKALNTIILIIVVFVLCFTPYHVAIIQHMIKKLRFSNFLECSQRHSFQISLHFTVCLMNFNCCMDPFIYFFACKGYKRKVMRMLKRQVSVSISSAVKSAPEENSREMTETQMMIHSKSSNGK
APJ agonist: agonists of human apelin receptor APJ, primary screen, CHO-K1 cells, PathHunter beta-arrestin, luminescence | P35414 | 0% DMSO wells, 100% apelin | activation, % at 20 µM | hit rate 0.11% among 330,000 | AID 2520, 2010;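 active = activation more than six SD over the plate average, tested at 20 µM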;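 note: 0% = DMSO alone and 100% = apelin-13 at 10 nM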
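Assay system: CHO-K1 APJ beta-arrestin complementation cell line / Compound: single test compound dose, 20 µM final, 1% DMSO / Times: overnight seeding, 90 min compound at 25 °C, 1 h detection / Technique: beta-gal luminescence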
CXCR6 block: CXCR6 receptor inhibitors, primary screen, cell-based, beta-arrestin, luminescence, CHO-K1 PathHunter, 1536-well; inhibition, % at 20 µM; hit rate 0.36% among 360,000; in the data active = inhibition above about 34%, passing the limit was not always enough;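 note: antagonist mode with CXCL16 agonist at 10 nM final; 0% = 10 nM CXCL16 with DMSO and 100% = unstimulated wells without agonist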
APJ antag confirm: APJ antagonists blocking beta-arrestin recruitment, confirmation, cell-based, luminescence, single concentration, uHTS hits; shares compounds with APJ antagonist; antagonist mode; inhibition, % at 20 µM; hit rate 66% among 950; AID 2766, 2010; in the data active = inhibition above about 50%
Starred values were filed as active, the others as inactive; nt = no result shown. Only some compounds are listed: those with a hit (about 1.5% of all), similar ones and a draw of the others.

SMILES	APJ antagonist	CCR6 antag	EBI2 block	APJ agonist	CXCR6 block	APJ antag confirm
CN(Cc1ccccc1)C1CCCN(C(=O)c2ccc(Cl)s2)C1 (centres undefined)	5	23	9	-6	2	nt
CC1(c2nnc(-c3ccc(Cl)cc3)o2)CC(c2ccncc2)=NO1 (centres undefined)	12	-1	-9	-1	2	nt
O=C(Nc1cccc([N+](=O)[O-])c1)Nc1ccc2c(c1)OCCO2	42*	20	5	-4	-2	6
CC(C)(C)c1ccc(/C=N/NC(=S)NCc2ccccc2)cc1	-3	20	18	-2	10	nt
O=C(c1ccccc1)N1CCN(c2ncccn2)CC1	-8	-2	-2	0	7	nt
O=C(NN1C(=O)/C(=C/c2cccs2)SC1=S)c1cccnc1	7	17	18	1	5	nt
COC(=O)CS(=O)(=O)c1nnc([C@H](Cc2ccccc2)NC(=O)OC(C)(C)C)o1	48*	77*	-2	-4	56*	73*
CCN=c1scc(-c2ccc3c(c2)NC(=O)CO3)n1N=C1CCCC1	15	16	-1	-1	2	nt
COc1cccc(C(=O)Nc2ccc3c(c2)C(=O)N(CC2CCCO2)C3=O)c1 (centres undefined)	-26	11	14	7	-8	nt
CN(C)c1ccc2nc3c(=O)[nH]c(=O)nc-3n(CC(O)C(O)C(O)CO)c2c1 (centres undefined)	70*	33	5	-9	28	70*
N#C/C(=C\c1c[nH]c2ccccc12)C(N)=O	-4	-3	4	-1	-8	nt
O=C(Cn1ccc(NC(=O)OCc2ccccc2)nc1=O)NCCc1c[nH]c2ccccc12	0	12	-1	-2	6	nt
NNc1nc(-c2ccccc2)cc(-c2ccccc2)n1	97*	63*	15	-11	45*	122*
CCCCCCCCCCCCCCCC(=O)NCCc1c[nH]c2ccccc12	-73	10	17	-1	-1	nt
CCOc1ccc(NC(=O)CCC(=O)NNC(=O)Nc2ccc(Cl)cc2)cc1	-14	19	1	2	-2	nt
COC(=O)c1ccc2c(c1)C(C)(C)C(/C=C/c1ccc(O)cc1)=[N+]2C	70*	91*	0	-2	74*	129*
Nc1ncncc1-c1ccc2ccccc2c1	20	8	0	1	4	nt
O=C(NNc1ccc(-c2csnn2)cc1)c1cc(Cl)cc(Cl)c1	54*	47	14	-8	14	65*
Cc1cccc2c1NC(=O)C2=Nc1ccc(Cl)cc1	63*	76*	9	-14	32	94*
COc1cccc(NC(=O)CSc2nnc(-c3cc(C)[nH]n3)n2N)c1	42*	5	10	-2	-9	1
COc1ccccc1CN1CC(C(=O)NCc2c(F)ccc(C)c2F)CCC1=O (centres undefined)	-1	25	6	-2	-2	nt
C1=C(CCNCC2CC2)CCCC1	41*	-10	0	0	2	32
C[C@@H]1CN([C@@H](C)CO)C(=O)c2cc(NC(=O)C3CCCCC3)ccc2O[C@@H](C)CCCCO[C@@H]1CN(C)Cc1ccncc1	nt	nt	-8	nt	-7	nt
CCOc1cc(/C=C2/SC(=S)N(Cc3ccccc3)C2=O)ccc1O	46*	54*	24	-8	43*	87*
Cc1cc(C)c2c(CN3CCCCC3)cc(=O)oc2c1	43*	18	6	-1	-2	22
O=C1CCCC2=C1C1(CCCC1)N=C(Nc1nc3ccccc3o1)N2	nt	nt	23	nt	6	nt
COc1cc(OC)cc(C(=O)N[C@H](C(=O)OCC(=O)c2ccc(C)c([N+](=O)[O-])c2)C(C)C)c1	48*	50*	7	-14	18	51*

Screens from PubChem BioAssay.
